Here are results for one compound from ChEMBL document CHEMBL1134785, “Synthesis and biological evaluation of prostaglandin-F alkylphosphinic acid derivatives as bone anabolic agents for the treatment of osteoporosis” (J Med Chem, 2001).

The test system of experiment [1] is Rattus norvegicus. Description: Bone Volume /Tissue Volume (%)measured Histomorphometrically after a dose of 1000 ug/kg in proximal tibial metaphysis. The experiment is classed as functional. As to conditions: at 1000 µg/kg.
The test system of experiment [2] is Rattus norvegicus. The experiment is described as follows: Bone formation rate/bone volume (%/year)bone measured Histomorphometrically after a dose of 10 ug/kg in proximal tibial metaphysis. It counts as functional. The following applies: at 10 µg/kg.
Experiment [3] has as its system Rattus norvegicus. The experiment is described as follows: Trabecular no (mm)measured Histomorphometrically after a dose of 300 ug/kg in proximal tibial metaphysis. The experiment is classed as functional, Trabecula. In short, it runs like this:
(§1)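 Six-month-old rats were ovariectomized, and 60 days later daily subcutaneous dosing began for 60 days, with vehicle of acetate-buffered saline, methylcellulose and polysorbate. Xylenol orange (90 mg/kg) labelled bone pre-treatment and calcein (10 mg/kg) 14 and 4 days pre-sacrifice. Histomorphometry covered the proximal tibial metaphysis 1-4 mm distal to the growth plate-metaphyseal junction. Groups were 6-8 rats, compared by ANOVA/LSD vs vehicle.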

Experiment [4] deals with Rattus norvegicus. Description: Bone Volume /Tissue Volume (%)measured using micro Computed Tomography(CT) after a dose of 3000 ug/kg in Vertebral Bone. As to conditions: at 3000 µg/kg. It counts as functional.
Experiment [5] relates to Rattus norvegicus. The experiment is described as follows: Trabecular thickness […] measured Histomorphometrically after a dose of 3000 ug/kg in proximal tibial metaphysis. The experiment is classed as functional, Trabecula. In short, it runs like this: as §1
Experiment [6] has as its system Rattus norvegicus. The experiment is described as follows: Bone formation rate/bone volume (%/year) bone measured histomorphometrically after a dose of 3000 ug/kg in proximal tibial metaphysis. It counts as functional. The following applies: at 3000 µg/kg.
Experiment [7] has as its system Rattus norvegicus. The experiment is described as follows: connectivity density using micro Computed Tomography(CT) after a dose of 100 ug/kg in Vertebral Bone. It counts as functional. Put shortly:
(§2)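 Rats were ovariectomized at 6 months of age and, after 60 days, dosed subcutaneously once daily for 60 days, with vehicle of acetate-buffered saline, methylcellulose and polysorbate. At necropsy the fifth lumbar vertebra was scanned by micro-CT to obtain cancellous architecture. Groups were 6-8 rats; results were compared to vehicle by ANOVA with least significant difference test.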

Experiment [8] has as its system Rattus norvegicus. The experiment is described as follows: Trabecular no (mm)measured Histomorphometrically after a dose of 1000 ug/kg in proximal tibial metaphysis. It counts as functional, Trabecula. In short, it runs like this: as §1
In experiment [9] the test system is Rattus norvegicus. The experiment is described as follows: connectivity density (mm-3) using micro Computed Tomography(CT) after a does of 30 ug/kg in Vertebral Bone. The experiment is classed as functional. In short, it runs like this: as §2
The test system of experiment [10] is Rattus norvegicus. The experiment is described as follows: Derived trabecular thickness (um) measured using micro Computed Tomography(CT) after a dose of 1000 ug/kg in Vertebral Bone. The experiment is classed as functional, Trabecula. In short, it runs like this: (§3)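 Micro-CT of the fifth lumbar vertebra, measuring cancellous bone volume and architecture. Rats were 6 months old, OVX 60 days before treatment, then dosed daily for 60 days. Test-agent doses were 10–3000 µg/kg, given as a once-daily subcutaneous injection; 6 mg/kg/day was given to the positive-control group. Groups were compared with vehicle by ANOVA plus LSD test.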

Experiment [11] has as its system Rattus norvegicus. Description: Bone formation rate/tissue volume (%/year)bone measured Histomorphometrically after a dose of 10 ug/kg in proximal tibial metaphysis. The experiment is classed as functional. The following applies: at 10 µg/kg.
Experiment [12] has as its system Rattus norvegicus. Description: Directly measured thickness(um) using micro Computed Tomography(CT) after a dose of 30 ug/kg in Vertebral Bone. It counts as functional. Put shortly:
as §3

Experiment [13] concerns Rattus norvegicus. The experiment is described as follows: Periosteal mineral apposition rate ([…]) measured Histomorphometrically after a dose of 100 ug/kg in tibial diaphysis. The experiment is classed as functional. In short, it runs like this:
(§4)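 Six-month-old rats, bilaterally ovariectomized, 6-8 per group, on natural chow. After 60 days they received once-daily subcutaneous dosing for 60 days at 0.01–3.0 mg/kg. Vehicle was acetate-buffered saline with methylcellulose and polyoxyethylenesorbitan monooleate. Labels were xylenol orange 90 mg/kg before treatment and calcein 10 mg/kg 14 and 4 days before sacrifice. Tibial histomorphometry was read under fluorescent light, with ANOVA/LSD versus vehicle.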

Experiment [14] concerns Rattus norvegicus. Description: Periosteal mineralizing surface (%) measured Histomorphometrically after a dose of 30 ug/kg in tibial diaphysis. It counts as functional. In short, it runs like this:
(§5)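 Rats on natural chow (1.46% Ca) were bilaterally ovariectomized at 6 months and left untreated for 60 days. They then received once-daily subcutaneous doses for 60 days, with vehicle of acetate-buffered saline, methylcellulose and polysorbate. Xylenol orange (90 mg/kg) was given before treatment and calcein (10 mg/kg) 14 and 4 days before sacrifice. Tibiae were analysed by fluorescent histomorphometry, 6-8 rats/group, ANOVA/LSD vs vehicle.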

For experiment [15], the system named is Rattus norvegicus. Description: Bone formation rate/tissue volume (%/year) bone measured histomorphometrically after a dose of 30 ug/kg in proximal tibial metaphysis. The experiment is classed as functional. The following applies: at 30 µg/kg.
The subject of experiment [16] is Rattus norvegicus. Description: Trabecular no (mm)measured Histomorphometrically after a dose of 100 ug/kg in proximal tibial metaphysis. It counts as functional, Trabecula. In short, it runs like this: as §1
The test system of experiment [17] is Rattus norvegicus. Description: Periosteal mineralizing surface (%) measured Histomorphometrically after a dose of 100 ug/kg in tibial diaphysis. It counts as functional. Put shortly:
as §5

The subject of experiment [18] is Rattus norvegicus. The experiment is described as follows: Mineralizing surface/bone surface(%) measured Histomorphometrically after a dose of 1000 ug/kg in proximal tibial metaphysis. The experiment is classed as functional. Put shortly: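 Ovariectomized six-month-old rats, 6-8 per group, were dosed subcutaneously once daily at 0.01–3.0 mg/kg for 60 days, starting 60 days after surgery. Vehicle was acetate-buffered saline, methylcellulose and polyoxyethylenesorbitan monooleate. Labels were xylenol orange 90 mg/kg pretreatment and calcein 10 mg/kg at 14 and 4 days before necropsy. Histomorphometry covered the proximal tibial metaphysis, 1–4 mm distal to the growth plate–metaphyseal junction. ANOVA/LSD versus vehicle.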

Experiment [19] concerns Rattus norvegicus. The experiment is described as follows: Marrow area (mm) measured Histomorphometrically after a dose of 30 ug/kg in tibial diaphysis. It counts as functional. In short, it runs like this:
as §4

For `CP(=O)(O)CCC/C=C\C[C@@H]1[C@@H](/C=C/[C@@H](O)COc2ccccc2)[C@H](O)C[C@@H]1O`, the Activity came out at 9.43% in experiment [1]; 498.01% in experiment [2]; 39.48% in experiment [4]; 247.55% in [6]; 9.81% in experiment [11]; 17.55% in [15]. This compound also displayed an Activity in experiment [18] of 22.04%. The Trabecular no. is 1.27 1/mm in experiment [3], 1.64 1/mm in experiment [8] and 1.28 1/mm in experiment [16]. Moreover, the Trabecular thickness in experiment [5] is 55.8 µm. Also, the Connectivity density was determined as 68.1 mm**-3 in [7] and 59.2 mm**-3 in [9]. For the same compound, in experiment [10], the Derived trabecular thickness was determined as 80.6 µm. The Directly measured thickness in [12] was determined as 126 µm. Also, in experiment [13], the Periosteal mineral apposition rate came out at 0.38 µm day-1. The values for the Periosteal mineralizing surface in experiment [14] and in [17] were 26.23% and 15.21%, respectively. Further, the Marrow area in experiment [19] stood at 0.87 mm².
